PubChem BioAssay AID651753 (Broad Institute, 2012)
Where “and” joins values, the source holds several entries; their conditions need not be identical. Identical values can stand only once. Calls of active or inactive are those of the source.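 How the source made its calls: active means falling-signal curve whose AC50 is no more than twice the top valid dose; inconclusive means flat fit with moderate inhibition, or poor fit; inactive means the rest.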

Key:
[1] = system: SK-MEL-5 TRPM1-promoter luciferase, luminescence, 24 h; experiment: inhibitors of MITF-driven TRPM1 promoter activity, dose response, cell-based, SK-MEL-5, luciferase, dry powder, set 10 (AID 651753)
In short: (§1)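 Test system: SK-MEL-5 melanoma cells, stable TRPM1 promoter-driven luciferase reporter | Amount: 2000 cells/well | Schedule: Compound addition one day post-seeding, then 24 h exposure at 37 °C | Technique: Steady-Glo luminescence, 5 min at room temperature | Read-out: Luminescence change, decrease reflecting reduced MITF-driven TRPM1 expression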

[2] = as above; details: SK-MEL-5 TRPM1-promoter luciferase, luminescence, 24 h; at 35 µM (top of the series)
In short: as §1

## O=C1C(Nc2ccc(Cl)cc2)=C(N2CCCC2)C(=O)c2ccccc21
[1]
  AC50: > 70 µM (inactive)

## CCN1CCN(C2=C(Nc3ccc(F)cc3F)C(=O)c3ccccc3C2=O)CC1
[1]
  AC50: 11.4 µM

## O=C1C(Nc2cccc(Cl)c2)=C(N2CCCC2)C(=O)c2ccccc21
[1]
  AC50: > 70 µM (inactive)

## O=C(NC1=C(N2CCN(c3ccccc3)CC2)C(=O)c2ccccc2C1=O)c1ccccc1
[1]
  AC50: > 70 µM (inactive)

## COC1=C(NS(=O)(=O)c2ccccc2)C(=O)c2ccccc2C1=O
[1]
  AC50: 8.13 µM

## NC1=CC(=O)c2ccccc2C1=O
[1]
  AC50: 1.39 µM

## NS(=O)(=O)c1ccc(NC2=CC(=O)c3ccccc3C2=O)cc1
[1]
  AC50: 0.651 µM and 0.229 µM

## O=C1C(Nc2ccc(Br)cc2)=C(N2CCCCC2)C(=O)c2ccccc21
[1]
  AC50: 19.2 µM

## O=C1C=C(Nc2ccc([N+](=O)[O-])c(C(F)(F)F)c2)C(=O)c2ccccc21
[1]
  AC50: 0.718 µM

## CN1CCN(C2=C(Nc3ccc(F)cc3F)C(=O)c3ccccc3C2=O)CC1
[1]
  AC50: 13.1 µM

## CC(C)N1CCN(C2=C(Nc3ccc(F)cc3F)C(=O)c3ccccc3C2=O)CC1
[1]
  AC50: 12.6 µM

## CC(C)N1CCN(C2=C(Nc3ccc(F)cc3)C(=O)c3ccccc3C2=O)CC1
[1]
  AC50: 29.2 µM

## COc1ccc(NC2=C(N3CCCCC3)C(=O)c3ccccc3C2=O)cc1
[1]
  AC50: 17.2 µM

## Cc1ccc(NC2=CC(=O)c3ccccc3C2=O)cc1
[1]
  AC50: 3.13 µM
[2]
  activity change, negative = inhibition: 76.9% (inactive)

## O=C1C(Nc2ccc(F)cc2)=C(N2CCCCC2)C(=O)c2ccccc21
[1]
  AC50: 18.5 µM

## O=C1C=C(Nc2ccccc2)C(=O)c2ccccc21
[1]
  AC50: 3.89 µM
